From ChEMBL document CHEMBL1157161, “N-1H-benzimidazol-5-ylbenzenesulfonamide derivatives as potent hPXR agonists” (Bioorg Med Chem, 2008) come the findings set out here.

Test [1] concerns the target T1, Nuclear receptor subfamily 1 group I member 2 (Homo sapiens, UniProt O75469).
T1 sequence (O75469 whole entry): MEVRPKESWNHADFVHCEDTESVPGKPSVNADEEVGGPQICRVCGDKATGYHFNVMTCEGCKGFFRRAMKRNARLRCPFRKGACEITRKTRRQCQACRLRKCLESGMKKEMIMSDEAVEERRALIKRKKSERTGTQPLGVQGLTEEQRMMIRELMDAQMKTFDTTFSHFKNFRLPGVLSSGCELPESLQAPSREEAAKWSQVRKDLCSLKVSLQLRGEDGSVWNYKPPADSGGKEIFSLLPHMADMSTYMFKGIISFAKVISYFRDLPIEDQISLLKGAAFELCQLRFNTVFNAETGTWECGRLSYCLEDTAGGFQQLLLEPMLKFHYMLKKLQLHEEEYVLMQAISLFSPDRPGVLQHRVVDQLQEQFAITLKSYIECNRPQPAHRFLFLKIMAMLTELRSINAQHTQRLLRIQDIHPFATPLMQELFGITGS
The test is described as follows: Agonist activity at human pregnane X receptor expressed in HGPXR reporter cells. Format: functional, cell-based.

Test [2] deals with T1, Nuclear receptor subfamily 1 group I member 2. The test is described as follows: Protection of human pregnane X receptor against proteolytic digestion in presence of trypsin.
Test [3] concerns Hepatocyte. As to the kind of experiment: Induction of CYP3A4 mRNA expression in human hepatocyte FT271 at 1 uM after 24 hrs by RT-PCR relative to control. Format: functional. In outline:
(§1)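 Primary adult human hepatocytes from lobectomy segments, plated on collagen in Williams' E/Ham's F-12 (1:1) defined medium; 24 h exposure begun 48 h after plating, vehicle DMSO 0.1%. Total RNA extracted with TRIzol, cDNA from 1 µg using random hexamers (42 °C, 60 min). Target mRNA quantified by real-time PCR in duplicates, comparative Ct method. Result given as fold induction over DMSO-treated cells ± standard error.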

The subject of test [4] is Hepatocyte. As to the kind of experiment: Induction of […] mRNA expression in human hepatocyte FT271 at 1 uM after 24 hrs by RT-PCR relative to control. Format: functional. In outline:
as §1

Test [5] relates to Hepatocyte. The test is described as follows: Induction of CYP3A4 mRNA expression in human hepatocyte FT272 at 1 uM after 24 hrs by RT-PCR relative to control. Format: functional. In outline: as §1
Test [6] relates to Hepatocyte. The test is described as follows: Induction of […] mRNA expression in human hepatocyte FT272 at 1 uM after 24 hrs by RT-PCR relative to control. Format: functional. In a few lines: as §1
Test [7] deals with Hepatocyte. As to the kind of experiment: Induction of CYP3A4 mRNA expression in human hepatocyte FT268 at 1 uM after 24 hrs by RT-PCR relative to control. Format: functional. In outline:
as §1

Test [8] has as its system Hepatocyte. The test is described as follows: Induction of […] mRNA expression in human hepatocyte FT268 at 1 uM after 24 hrs by RT-PCR relative to control. Format: functional. In outline:
as §1

In test [9] the test system is Hepatocyte. As to the kind of experiment: Induction of CYP3A4 mRNA expression in human hepatocyte FT269 at 1 uM after 24 hrs by RT-PCR relative to control. Format: functional. In a few lines:
as §1

In test [10] the test system is Hepatocyte. The test is described as follows: Induction of […] mRNA expression in human hepatocyte FT269 at 1 uM after 24 hrs by RT-PCR relative to control. Format: functional. In a few lines:
as §1

In [1], `O=S(=O)(Nc1ccc2c(c1)ncn2Cc1ccccc1)c1ccc2ccccc2c1` had an EC50 of 0.051 µM.
On the same count and under the same terms, the figure for `CC(C)(C)c1ccc(S(=O)(=O)Nc2ccc3c(c2)ncn3Cc2ccccc2)cc1` is 0.042 µM.
On the same count and under the same terms, the figure for `O=C(Nc1ccc2c(c1)ncn2Cc1ccccc1)Nc1ccccc1Cl` is 1.48 µM; for `O=C(Cc1ccc2ccccc2c1)Nc1ccc2c(c1)ncn2Cc1ccccc1` it is > 5 µM.
In [1], `O=C(Cc1ccccc1Cl)Nc1ccc2c(c1)ncn2Cc1ccccc1` returned an EC50 of 0.515 µM.
On to `CC(c1ccccc1)n1cnc2cc(NS(=O)(=O)Cc3ccccc3Cl)ccc21` (racemic), for which the EC50 in [1] worked out at 0.049 µM; in test [2], 0.809 µM.
`O=S(=O)(Nc1ccc2ncn(Cc3ccccc3)c2c1)c1ccccc1Cl` showed an EC50 in [1] of 0.34 µM.
Turning to `Cc1cc(C)c(S(=O)(=O)Nc2ccc3c(c2)ncn3Cc2ccccc2)c(C)c1`, the EC50 was determined as 0.0015 µM in [1] and 0.00805 µM in test [2]. Further, the Ratio with Hepatocyte [3] amounted to 15.58; in the test on Hepatocyte [4], 1.89; in the test with Hepatocyte [5], 31.68; with Hepatocyte [6], 7.55.
As to `O=S(=O)(Nc1ccc2c(c1)ncn2Cc1ccccc1)c1cccc2ccccc12`, in test [1], the EC50 is 0.02 µM.
`O=S(=O)(Cc1ccccc1Cl)Nc1ccc2c(ccn2Cc2ccccc2)c1` registered an EC50 in [1] of 0.197 µM.
Still for that read-out and setting: the result for `O=S(=O)(Nc1ccc2c(c1)ncn2Cc1ccccc1)c1ccccc1Br` reads 0.02 µM.
For the molecule `O=S(=O)(Nc1ccc2c(c1)ncn2Cc1ccccc1)c1ccccc1Cl`, the results for the EC50 in test [1] and in [2] were 0.023 µM and 0.157 µM, respectively. Also, the Ratio in the test with Hepatocyte [7] came to 7.23; with Hepatocyte [8], 3.02; with Hepatocyte [9] it was 17.04; in the test with Hepatocyte [10] it was 10.46; in the test on Hepatocyte [3] it was 9.97; in the test on Hepatocyte [4], 3.05. The Ratio in the test with Hepatocyte [5] came to 36.06; in the test on Hepatocyte [6] it was 11.83.
`CCCCCCn1cnc2cc(NS(=O)(=O)c3c(C)c(C)c(C)c(C)c3C)ccc21` came in with an EC50 in test [1] of 0.013 µM.
The same measure, in the same setting: the figure for `Cc1cc(C)cc(S(=O)(=O)Nc2ccc3c(c2)ncn3Cc2ccccc2)c1` is 0.033 µM; for `O=S(=O)(Nc1ccc2c(c1)ncn2-c1ccc2ccccc2c1)c1ccccc1Cl` it is 0.385 µM.
On the same count and under the same terms, the figure for `O=S(=O)(Cc1ccccc1Cl)Nc1ccc2ncn(Cc3ccccc3)c2c1` is 0.376 µM.
For the molecule `CCOP(=O)(OCC)C(=Cc1cc(C(C)(C)C)c(O)c(C(C)(C)C)c1)P(=O)(OCC)OCC`, the Ratio stood at 4.02 with Hepatocyte [7]; 3.26 in the test with Hepatocyte [8]; 10.9 with Hepatocyte [9]; 3.74 in the test on Hepatocyte [10]; 11.84 in the test on Hepatocyte [3]; 2 in the test on Hepatocyte [4]. The figures for the Ratio with Hepatocyte [5] and in the test on Hepatocyte [6] were 24.01 and 3.91, respectively.
Consider `O=C(Nc1ccc2c(c1)ncn2Cc1ccccc1)Nc1ccccc1[N+](=O)[O-]`, for which the EC50 in test [1] is > 5 µM.
Still for that read-out and setting: the figure for `O=[N+]([O-])c1ccc(S(=O)(=O)Nc2ccc3c(c2)ncn3Cc2ccccc2)cc1` is 0.336 µM.
The same measure, in the same setting: the figure for `O=S(=O)(Cc1ccccc1Cl)Nc1ccc2c(c1)ncn2Cc1ccccc1` is 0.176 µM; for `Cc1c(C)c(C)c(S(=O)(=O)Nc2ccc3c(c2)ncn3-c2ccc3ccccc3c2)c(C)c1C` it is 0.055 µM; for `CCCc1ccc(S(=O)(=O)Nc2ccc3c(c2)ncn3Cc2ccccc2)cc1` it is 0.052 µM.
Take `Cc1c(C)c(C)c(S(=O)(=O)Nc2ccc3c(c2)ncn3Cc2ccccc2)c(C)c1C`: the EC50 in test [1] worked out at 0.0007 µM; in test [2], 0.00804 µM. The Ratio with Hepatocyte [9] was determined as 29.02; in the test with Hepatocyte [10] it was 14.89; in the test on Hepatocyte [3], 14.91; in the test on Hepatocyte [4] it was 4.86; with Hepatocyte [5] it was 32.59; with Hepatocyte [6], 11.41.
`O=[N+]([O-])c1ccccc1S(=O)(=O)Nc1ccc2c(c1)ncn2Cc1ccccc1`: the EC50 in test [1] was determined as 0.271 µM.
Same read-out and setting: the figure for `O=[N+]([O-])c1ccccc1CS(=O)(=O)Nc1ccc2c(c1)ncn2Cc1ccccc1` is 0.428 µM; for `CCCCCCn1cnc2cc(NS(=O)(=O)c3ccccc3Cl)ccc21` it is 0.055 µM; for `O=C(Cc1cccc2ccccc12)Nc1ccc2c(c1)ncn2Cc1ccccc1` it is 0.217 µM.
Same read-out and setting: the figure for `O=S(=O)(Nc1ccc2c(c1)ncn2Cc1ccccc1)c1ccccc1F` is 0.101 µM; for `O=C(Nc1ccc2c(c1)ncn2Cc1ccccc1)Nc1cccc2ccccc12` it is > 5 µM.
`Cc1ccccc1S(=O)(=O)Nc1ccc2c(c1)ncn2Cc1ccccc1` came in with an EC50 in test [1] of 0.045 µM.
Regarding `O=S(=O)(Nc1ccc2c(c1)ncn2Cc1ccccc1)c1ccc(-c2ccccc2)cc1`, the EC50 in test [1] is 0.388 µM.
